High-throughput results from PubChem BioAssay.
The entries come from a sample that favours hits as a whole.
HUVEC inhibit: inhibitors of human endothelial cell proliferation. HUVEC proliferation, CellTiter-Glo luminescence, 72 h; stronger effect = lower value. viability, % at 10 µM (by protocol). 1.1% of 86,000 active;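 active = viability at or below 30%; inactive = viability above 30%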;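 note: 100% = median luminescence of DMSO-only cell control wells on each plate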
PTEN del growth: PTEN-deleted cell growth suppression; HCT116 PTEN-null viability, CellTiter-Glo, 60 h; stronger effect = lower value; viability, % at 10 µM; 1.2% of 140,000 active;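 active = viability at or below a set limit, 4 SD under the median of all tested compounds, cut at about 3.7% in these data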;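 note: PTEN knockout HCT116 line with beta catenin targeted HCT116 as companion control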
H69AR growth 86K: growth inhibitors of human H69AR lung tumor cells | H69AR lung tumor viability, ATP luminescence, 72 h; stronger effect = lower value | 6% of 85,000 active | AID 598 | viability, % at 10 µM;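 active = viability at or below 40%; inactive = viability above 40%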;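 note: multidrug resistant small cell line overexpressing MRP-1 efflux transporter; 100% = mean luminescence of untreated control wells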
Lung fibro prol: blocks proliferation of human lung fibroblasts; viability, % at 10 µM; AID 719; LL 47 human lung fibroblast viability, ATP luminescence; stronger effect = lower value; 1.1% of 85,000 active;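 active = viability at or below 50% in the single dose screen; inactive = viability above 50%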;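 note: compound exposure lasted 72 h before the ATP readout; 100% = median luminescence of untreated cell-only wells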
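Benchmarks: Cell-only wells, no compound | Test system: LL 47 human lung fibroblasts, passage 12 or lower | Input: 1,150 cells/well | Measured by: CellTiter-Glo luminescence measuring cellular ATP | Medium: IMEM, 15% FBS supplement | Schedule: Overnight attachment after seeding, then 72 h compound exposure at 37 °C | Doses: Compound addition at 0.1% DMSO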
HCT116 bCat-KO: beta-catenin-lacking colon tumor cell growth suppression; HCT116 beta-catenin knockout viability, CellTiter-Glo, 60 h; stronger effect = lower value; viability, % at 10 µM; 1.5% of 140,000 active; AID 818;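 active = viability at or under a set limit, the compound median less 4 SD, cut at about 6% in these data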;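 note: 0% = Hyamine 1622 control at 20 µM and 100% = untreated cell control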
* = called active by the depositor; x = no result shown.

SMILES	HUVEC inhibit	PTEN del growth	H69AR growth 86K	Lung fibro prol	HCT116 bCat-KO
Cc1ccc(-c2nn3c(-c4cccc(Cl)c4)nnc3s2)cc1	72.3	x	21.5*	98.2	x
CCCCc1nc2sc3c(SCC(=O)NCc4ccco4)ncnc3c2c2c1CCC2	56.5	36.2	31.8*	46.7*	14.1
CS(=O)(=O)Cc1nc2ccccc2oc1=O	112.1	46.5	22.1*	106.9	54.3
COc1ccc(/C=C2\CCCC3C2=NN(C(=O)c2ccco2)C3c2ccc(OC)c(OC)c2)cc1OC (stereo unspecified)	x	2.5*	x	x	5.6*
Cc1cccc2cc(CN(Cc3nnnn3Cc3ccco3)C3CCCC3)c3nnnn3c12	80.4	75.6	52.8	96.4	84.4
COc1ccc(/C=C/C(O)=C2/C(=O)N(C)C3(C)CC2c2ccccc2O3)cc1 (stereo unspecified)	81.8	1.4*	3.0*	76.3	1.8*
CCCCCn1c(=O)[nH]c2cc(C(=O)NCc3ccc4c(c3)OCO4)ccc2c1=O	59.2	72.4	31.6*	88.7	84.9
COCc1ccc(O)c2ncccc12	6.0*	2.1*	1.1*	3.0*	2.2*
CCOC(=O)Nc1c(C(=O)OC)[nH]c2cc(OC)ccc12	71.5	x	17.6*	88.2	x
CCCS(=O)(=O)N1CCN(Cc2ccc3c(c2)c2ccccc2n3CC)CC1	x	74.8	x	x	72.7
O=S(=O)(NCCSc1ccccc1)c1cccs1	95.9	97.3	94.0	103.0	91.8
COc1ccc(-c2cc(-c3cc(OC)ccc3O)[nH]n2)cc1	53.0	36.5	28.3*	73.0	20.7
CCCCn1c(SCC(=O)Nc2cc(C)on2)nc2ccccc2c1=O	104.8	103.8	103.0	101.4	107.2
Cn1c(-c2ccccc2)cc2c3no[n+]([O-])c3ccc21	13.6*	4.5	19.1*	26.3*	9.1
Cc1ccccc1NCc1ccc(O)c2ncccc12	84.3	11.0	71.5	93.0	12.0
O=C(O)C1CCC(=O)N1Cc1ccccc1Cl (stereo unspecified)	98.9	110.6	100.9	101.2	101.4
COc1cc(NC(=O)CSc2nc3ccccc3c(=O)n2C)ccc1NC(=O)c1ccco1	50.0	103.4	24.1*	70.7	97.8
N#Cc1ncc(-c2ccc3c(c2)OCCOCCOCCOCCO3)nc1C#N	x	40.0	x	x	31.0
Cc1nnc(Sc2c(N)n(C)c(=O)n(C)c2=O)s1	95.0	98.2	99.8	98.3	99.9
CCn1c(SCC(=O)N2CCC(C(N)=O)(N3CCCCC3)CC2)nc2ccccc2c1=O	80.6	x	9.0*	90.0	x
N=c1n(CCN2CCCC2)c2ccccc2n1CC(O)c1ccco1 (stereo unspecified)	86.2	86.0	84.1	97.3	92.4
Cc1ccc(NC(=O)c2ccc(-c3nn(C)c(=O)c4ccccc34)cc2)c(C)c1	99.9	76.4	77.2	96.7	76.9
O=c1[nH]c(CSc2nc3ccccc3o2)nc2c1cnn2-c1ccccc1	76.6	88.3	17.6*	103.8	91.7
COc1ccc(CN2C(=O)/C(=C/c3ccncc3)SC2=S)cc1	x	2.0*	x	x	2.5*
Cc1cccc(C)c1NC1=NC(=S)N(c2ccccc2)C12CCOC(C)(C)C2 (stereo unspecified)	89.5	24.4	33.9*	87.5	30.0
SMILES	HUVEC inhibit	PTEN del growth	H69AR growth 86K	Lung fibro prol	HCT116 bCat-KO
COc1ccc(-c2ccc(-c3nnn(CC(=O)N4CCOCC4)n3)cc2)cc1	85.1	59.4	24.1*	37.8*	35.9
Cc1ccc(S(=O)(=O)N[C@@H](Cc2ccccc2)C(=O)CCl)cc1	x	94.8	x	x	100.8
Cc1ccccc1-c1cc(C(=O)Nc2sc(C)c(C)c2C(N)=O)c2ccccc2n1	x	53.5	x	x	64.7
CC(C)CCNC(=O)CN(Cc1cccs1)C(=O)CCC(=O)Nc1nccs1	x	97.9	x	x	94.7
COc1cc(C)c(Cl)cc1S(=O)(=O)n1cnc(C)c1	88.2	101.7	86.0	92.0	101.4
CCCCCOc1ccc(Br)cc1CSC(=N)N	x	0.8*	x	x	1.3*
Cc1cccc2cc(CN(CC3CCCO3)S(=O)(=O)c3ccccc3)c3nnnn3c12 (stereo unspecified)	94.7	x	100.1	86.4	x
O=S(=O)(/N=C(/c1ccccc1)N1CCCCC1)c1ccccc1	x	98.6	x	x	98.3
CC(=O)Nc1ccccc1N(CC(O)Cn1c2ccccc2c2ccccc21)S(=O)(=O)c1ccc(C)cc1 (stereo unspecified)	x	6.1	x	x	19.2
O=C(N/N=C/c1ccc([N+](=O)[O-])s1)C(O)c1ccccc1 (stereo unspecified)	x	1.0*	x	x	0.8*
CCOc1cc(/C=N\NC(=O)Cn2nc([N+](=O)[O-])cc2C)ccc1OCc1cccc2ccccc12	44.1	50.1	16.4*	101.6	58.6
Cc1ccc2[nH]c(=O)c(CN(Cc3ccco3)C(=O)c3cccs3)cc2c1	91.9	90.7	82.6	94.6	91.0
